In ChEMBL document CHEMBL4689842, “EUbOPEN Chemogenomics Library wave 1” (2021):

Test system: HEK-293T
Experiment: Multiplex assay against HEK293T;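 for Population Tubulin-Different-Phenotype (%): share of the cells with healthy nuclei that show this phenotype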
Format: toxicity, cell-based
Details: human
Summary of the method: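 Per cents of healthy-nucleus cells form the tubulin, mitochondrial-mass and membrane-permeability phenotype values. Live cells were stained at seeding with Hoechst33342, BioTracker Green Microtubule Cytoskeleton Dye, MitoTracker Red and Annexin V Alexa Fluor 680. After compound addition they were imaged on a CQ1 microscope at 37°C and 5% CO2, and CellPathfinder machine-learning gating split them into Hoechst high-intensity objects or normal cells, normal cells into healthy, pyknosed or fragmented nuclei, and pyknosed cells into mitotic or apoptotic.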

[1] = 12 h, 1 µM, compound concentration 1 uM, replicate 1
[2] = 12 h, 1 µM, compound concentration 1 uM, replicate 2
[3] = 12 h, 10 µM, compound concentration 10 uM, replicate 1
[4] = 12 h, 10 µM, compound concentration 10 uM, replicate 2
[5] = 24 h, 1 µM, compound concentration 1 uM, replicate 1
[6] = 24 h, 1 µM, compound concentration 1 uM, replicate 2
[7] = 24 h, 10 µM, compound concentration 10 uM, replicate 1
[8] = 24 h, 10 µM, compound concentration 10 uM, replicate 2
[9] = 48 h, 1 µM, compound concentration 1 uM, replicate 1
[10] = 48 h, 1 µM, compound concentration 1 uM, replicate 2
[11] = 48 h, 10 µM, compound concentration 10 uM, replicate 1
[12] = 48 h, 10 µM, compound concentration 10 uM, replicate 2

S=C(NCCCc1c[nH]cn1)NCCCN(Cc1ccc(Cl)c(Cl)c1)c1ccc(Br)cn1
Population Apoptotic (%) [1]: 47%
Population Fragmented Nuclei (%) [1]: 8%
Population Healthy Nuclei (%) [1]: 41%
Population Hoechst High Intensity Objects (%) [1]: 11%
Population Membrane Permeable-Phenotype (%) [1]: 4%
Population Mitochondria Different-Phenotype (%) [1]: 83%
Population Mitotic Cells (%) [1]: 52%
Population Normal (%) [1]: 88%
Population Pyknosed Nuclei (%) [1]: 49%
Population Tubulin-Different-Phenotype (%) [1]: 67%
Total Cell Count [1]: 310
Population Apoptotic (%) [2]: 19%
Population Fragmented Nuclei (%) [2]: 5%
Population Healthy Nuclei (%) [2]: 44%
Population Hoechst High Intensity Objects (%) [2]: 3%
Population Membrane Permeable-Phenotype (%) [2]: 22%
Population Mitochondria Different-Phenotype (%) [2]: 29%
Population Mitotic Cells (%) [2]: 80%
Population Normal (%) [2]: 96%
Population Pyknosed Nuclei (%) [2]: 50%
Population Tubulin-Different-Phenotype (%) [2]: 54%
Total Cell Count [2]: 240
Population Apoptotic (%) [3]: 88%
Population Fragmented Nuclei (%) [3]: 6%
Population Healthy Nuclei (%) [3]: 2%
Population Hoechst High Intensity Objects (%) [3]: 13%
Population Membrane Permeable-Phenotype (%) [3]: 22%
Population Mitochondria Different-Phenotype (%) [3]: 66%
Population Mitotic Cells (%) [3]: 11%
Population Normal (%) [3]: 86%
Population Tubulin-Different-Phenotype (%) [3]: 77%
Total Cell Count [3]: 356
Population Apoptotic (%) [4]: 84%
Population Fragmented Nuclei (%) [4]: 5%
Population Healthy Nuclei (%) [4]: 3%
Population Hoechst High Intensity Objects (%) [4]: 6%
Population Membrane Permeable-Phenotype (%) [4]: 37%
Population Mitochondria Different-Phenotype (%) [4]: 50%
Population Mitotic Cells (%) [4]: 15%
Population Normal (%) [4]: 93%
Population Pyknosed Nuclei (%) [4]: 90%
Population Tubulin-Different-Phenotype (%) [4]: 100%
Total Cell Count [4]: 220
Population Apoptotic (%) [5]: 61%
Population Fragmented Nuclei (%) [5]: 13%
Population Healthy Nuclei (%) [5]: 31%
Population Hoechst High Intensity Objects (%) [5]: 15%
Population Membrane Permeable-Phenotype (%) [5]: 8%
Population Mitochondria Different-Phenotype (%) [5]: 73%
Population Mitotic Cells (%) [5]: 38%
Population Normal (%) [5]: 84%
Population Tubulin-Different-Phenotype (%) [5]: 73%
Total Cell Count [5]: 308
Population Apoptotic (%) [6]: 20%
Population Fragmented Nuclei (%) [6]: 4%
Population Healthy Nuclei (%) [6]: 40%
Population Hoechst High Intensity Objects (%) [6]: 6%
Population Membrane Permeable-Phenotype (%) [6]: 28%
Population Mitochondria Different-Phenotype (%) [6]: 17%
Population Mitotic Cells (%) [6]: 79%
Population Normal (%) [6]: 93%
Population Pyknosed Nuclei (%) [6]: 54%
Population Tubulin-Different-Phenotype (%) [6]: 52%
Total Cell Count [6]: 239
Population Apoptotic (%) [7]: 82%
Population Fragmented Nuclei (%) [7]: 8%
Population Healthy Nuclei (%) [7]: 2%
Population Hoechst High Intensity Objects (%) [7]: 14%
Population Mitochondria Different-Phenotype (%) [7]: 85%
Population Mitotic Cells (%) [7]: 17%
Population Normal (%) [7]: 85%
Population Pyknosed Nuclei (%) [7]: 89%
Total Cell Count [7]: 366
Population Apoptotic (%) [8]: 81%
Population Fragmented Nuclei (%) [8]: 7%
Population Healthy Nuclei (%) [8]: 4%
Population Hoechst High Intensity Objects (%) [8]: 12%
Population Membrane Permeable-Phenotype (%) [8]: 0%
Population Mitochondria Different-Phenotype (%) [8]: 22%
Population Mitotic Cells (%) [8]: 18%
Population Normal (%) [8]: 87%
Population Pyknosed Nuclei (%) [8]: 87%
Population Tubulin-Different-Phenotype (%) [8]: 100%
Total Cell Count [8]: 231
Population Apoptotic (%) [9]: 49%
Population Fragmented Nuclei (%) [9]: 19%
Population Healthy Nuclei (%) [9]: 4%
Population Hoechst High Intensity Objects (%) [9]: 23%
Population Membrane Permeable-Phenotype (%) [9]: 41%
Population Mitochondria Different-Phenotype (%) [9]: 50%
Population Mitotic Cells (%) [9]: 50%
Population Normal (%) [9]: 76%
Population Pyknosed Nuclei (%) [9]: 75%
Population Tubulin-Different-Phenotype (%) [9]: 83%
Total Cell Count [9]: 320
Population Apoptotic (%) [10]: 35%
Population Fragmented Nuclei (%) [10]: 5%
Population Healthy Nuclei (%) [10]: 26%
Population Hoechst High Intensity Objects (%) [10]: 13%
Population Membrane Permeable-Phenotype (%) [10]: 33%
Population Mitochondria Different-Phenotype (%) [10]: 20%
Population Mitotic Cells (%) [10]: 64%
Population Normal (%) [10]: 86%
Population Pyknosed Nuclei (%) [10]: 67%
Population Tubulin-Different-Phenotype (%) [10]: 53%
Total Cell Count [10]: 234
Population Apoptotic (%) [11]: 71%
Population Fragmented Nuclei (%) [11]: 11%
Population Healthy Nuclei (%) [11]: 0%
Population Hoechst High Intensity Objects (%) [11]: 17%
Population Membrane Permeable-Phenotype (%) [11]: 0%
Population Mitochondria Different-Phenotype (%) [11]: 100%
Population Mitotic Cells (%) [11]: 28%
Population Normal (%) [11]: 82%
Population Pyknosed Nuclei (%) [11]: 87%
Total Cell Count [11]: 369
Population Apoptotic (%) [12]: 87%
Population Fragmented Nuclei (%) [12]: 15%
Population Healthy Nuclei (%) [12]: 9%
Population Hoechst High Intensity Objects (%) [12]: 9%
Population Membrane Permeable-Phenotype (%) [12]: 5%
Population Mitochondria Different-Phenotype (%) [12]: 75%
Population Mitotic Cells (%) [12]: 12%
Population Normal (%) [12]: 90%
Population Pyknosed Nuclei (%) [12]: 74%
Population Tubulin-Different-Phenotype (%) [12]: 100%
Total Cell Count [12]: 230
